Experimental data reported in publication PMC4269301 (International journal of peptide research and therapeutics, 2014).
Square brackets hold non-standard residues; d marks the D form. Ends that are not written are not given here. Peptide text beside a SMILES is read from it. Nle = CCCC[C@H](N)C(=O)O

Tests used:
GRK5 [1] = molecular target: T1, GRK5 (Homo sapiens, UniProt P34947); assay: GRK5 phosphorylation of light-activated rhodopsin; assay type: biochemical; conditions: for inhibition at 100 µM: read-out: % Inhibition (100 μM) of GRK5 phosphorylation of rhodopsin; for Inhibition of GRK5 phosphorylation of rhodopsin: peptides 10, 30 and 100 μM, four or more experiments in duplicate
[2] = molecular target: Human His6-tagged GRK5 (human) (UniProt P34947)
GRK2 [3] = molecular target: T2, GRK2 (Homo sapiens, UniProt P25098, S670A); assay: GRK2 phosphorylation of light-activated rhodopsin; assay type: biochemical; conditions: peptides 10, 30 and 100 μM; four or more experiments in duplicate
T2 sequence (P25098 1-689 S670A): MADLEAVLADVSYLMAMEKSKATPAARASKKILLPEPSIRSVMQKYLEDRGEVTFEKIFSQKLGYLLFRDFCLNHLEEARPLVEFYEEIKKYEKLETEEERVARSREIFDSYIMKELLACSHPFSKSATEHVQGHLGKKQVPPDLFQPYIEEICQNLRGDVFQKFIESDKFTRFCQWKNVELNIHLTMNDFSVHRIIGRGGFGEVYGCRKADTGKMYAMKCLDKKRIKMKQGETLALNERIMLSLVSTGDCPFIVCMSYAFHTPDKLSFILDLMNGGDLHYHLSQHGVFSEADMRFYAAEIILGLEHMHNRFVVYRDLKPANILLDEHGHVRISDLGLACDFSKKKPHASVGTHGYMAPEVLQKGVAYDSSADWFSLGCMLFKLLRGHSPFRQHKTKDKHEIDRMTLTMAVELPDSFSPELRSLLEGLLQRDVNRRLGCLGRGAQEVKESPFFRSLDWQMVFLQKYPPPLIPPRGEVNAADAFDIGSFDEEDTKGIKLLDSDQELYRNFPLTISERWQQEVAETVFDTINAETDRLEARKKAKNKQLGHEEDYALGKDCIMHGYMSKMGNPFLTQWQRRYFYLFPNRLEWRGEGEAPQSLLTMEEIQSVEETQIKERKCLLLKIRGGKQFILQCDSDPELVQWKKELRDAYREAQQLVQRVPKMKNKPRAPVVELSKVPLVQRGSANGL
In short: (§1)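 Light-activated (475 nm, 30 s) rhodopsin, 0.5 μM, from urea-stripped bovine ROS. Kinase was purified GRK2 (His₆, S670A, Sf9/baculovirus, Ni-IMAC) or N-terminal His₆ full-length human GRK6, at 10–100 nM. Buffer: 20 mM Tris pH 7.5, 10 mM MgCl₂, 1 mM EDTA, 100 μM [γ³²P]ATP; peptides in DMSO (2–4 %). Ran 5 min, then SDS-PAGE and autoradiography. ≥4 experiments in duplicate, % of control.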

GRK6 = GRK6 phosphorylation of light-activated rhodopsin; assay type: biochemical, human; conditions: peptides 10, 30 and 100 μM; four or more experiments in duplicate
In short: as §1

GRK7 = molecular target: T3, GRK7 (Homo sapiens, UniProt Q8WTQ7); assay: GRK7 phosphorylation of light-activated rhodopsin; assay type: biochemical; conditions: for Inhibition of GRK7 phosphorylation of rhodopsin: peptides 10, 30 and 100 μM, four or more experiments in duplicate
T3 sequence (Q8WTQ7 1-553): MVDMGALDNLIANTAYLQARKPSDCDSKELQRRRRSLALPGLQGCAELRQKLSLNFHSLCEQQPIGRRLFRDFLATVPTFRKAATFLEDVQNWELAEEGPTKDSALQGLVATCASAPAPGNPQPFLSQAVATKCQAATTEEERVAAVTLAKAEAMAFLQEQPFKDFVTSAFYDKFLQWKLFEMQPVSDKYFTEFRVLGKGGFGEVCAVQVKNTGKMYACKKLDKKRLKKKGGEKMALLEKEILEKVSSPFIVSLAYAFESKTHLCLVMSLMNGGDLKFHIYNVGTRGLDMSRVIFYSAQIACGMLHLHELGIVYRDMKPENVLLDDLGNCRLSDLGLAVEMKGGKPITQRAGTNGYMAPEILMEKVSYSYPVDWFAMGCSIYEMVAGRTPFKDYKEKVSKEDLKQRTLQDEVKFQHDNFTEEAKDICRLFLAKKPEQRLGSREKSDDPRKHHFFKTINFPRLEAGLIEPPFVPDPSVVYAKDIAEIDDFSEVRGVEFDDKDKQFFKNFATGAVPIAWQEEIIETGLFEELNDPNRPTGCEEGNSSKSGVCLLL
In short: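 Substrate is urea-stripped bovine rod outer segment rhodopsin (0.5 μM in reaction buffer; 0.5–4 μM per legend), light-activated at 475 nm for 30 s. Peptides are dissolved in DMSO (2–4% final) and quantified by A280. Results are normalised to the no-peptide control as mean ± SEM.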

GRK2 [4] = molecular target: T2, GRK2; assay: GRK2 phosphorylation of tubulin; assay type: biochemical; conditions: 0.5 μM tubulin, 60 min, 30 °C
In short: (§2)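 Bovine brain tubulin 500 nM with 100 nM GRK2 (His₆, S670A, Sf9-expressed) or human His₆-GRK5; 20 mM Tris pH 7.5, 1 mM EDTA, 10 mM MgCl₂, 5 μM DTT, 100 μM [γ³²P]ATP; 60 min, 30 °C. 12 % SDS-PAGE; ³²P-tubulin counted from excised bands or by autoradiogram densitometry. Mean ± SEM, ≥4 experiments in duplicate, % of control; one-way ANOVA.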

GRK5 [5] = molecular target: T1, GRK5; assay: GRK5 phosphorylation of tubulin; assay type: biochemical; conditions: 0.5 μM tubulin, 60 min, 30 °C
In short: as §2

[6] = molecular target: light-activated rhodopsin in urea-stripped bovine rod outer segments (bovine) (UniProt P02699)
[7] = molecular target: Human His6-tagged GRK5 (human) (UniProt P34947); remark: listed apart in the source

T1 sequence (P34947 whole entry): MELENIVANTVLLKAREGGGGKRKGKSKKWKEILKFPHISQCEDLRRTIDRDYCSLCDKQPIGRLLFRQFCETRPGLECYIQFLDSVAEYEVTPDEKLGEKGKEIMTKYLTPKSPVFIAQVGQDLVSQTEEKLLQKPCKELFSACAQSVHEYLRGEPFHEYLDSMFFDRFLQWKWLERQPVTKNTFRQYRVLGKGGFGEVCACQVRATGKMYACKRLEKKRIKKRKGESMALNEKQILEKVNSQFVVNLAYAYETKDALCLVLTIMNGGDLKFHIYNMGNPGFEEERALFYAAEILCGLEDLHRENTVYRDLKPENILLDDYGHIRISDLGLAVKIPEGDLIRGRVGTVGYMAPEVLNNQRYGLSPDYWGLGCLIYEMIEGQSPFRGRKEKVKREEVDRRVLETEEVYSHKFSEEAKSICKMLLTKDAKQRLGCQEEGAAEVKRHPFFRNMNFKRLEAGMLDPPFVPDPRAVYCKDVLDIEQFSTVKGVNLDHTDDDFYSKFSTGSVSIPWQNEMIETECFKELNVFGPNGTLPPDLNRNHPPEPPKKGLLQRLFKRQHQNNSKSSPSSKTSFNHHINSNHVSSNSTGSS
Sequence of Human His6-tagged GRK5 (human) (P34947 whole entry): as above
Sequence of light-activated rhodopsin in urea-stripped bovine rod outer segments (bovine) (P02699 whole entry): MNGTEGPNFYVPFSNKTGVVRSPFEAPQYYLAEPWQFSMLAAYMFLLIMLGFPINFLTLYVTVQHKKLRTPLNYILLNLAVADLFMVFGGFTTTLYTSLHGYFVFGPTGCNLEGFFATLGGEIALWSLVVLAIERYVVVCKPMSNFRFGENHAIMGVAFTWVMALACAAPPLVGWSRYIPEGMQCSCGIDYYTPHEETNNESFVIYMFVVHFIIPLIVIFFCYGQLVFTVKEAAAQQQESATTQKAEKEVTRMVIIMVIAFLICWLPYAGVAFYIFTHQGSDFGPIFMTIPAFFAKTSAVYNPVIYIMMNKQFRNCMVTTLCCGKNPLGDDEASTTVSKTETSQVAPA

Q: Which results are given for `CCCC[C@H](NC(=O)[C@H](CO)NC(C)=O)C(=O)N[C@@H](Cc1ccccc1)C(=O)N[C@@H](Cc1ccccc1)C(=O)N[C@@H](CC(=O)O)C(=O)N[C@@H](CCCNC(=N)N)C(=O)N[C@@H](Cc1ccccc1)C(=O)N[C@@H](CC(C)C)C(=O)N[C@@H](CCC(N)=O)C(=O)N[C@@H](Cc1c[nH]c2ccccc12)C(=O)N[C@@H](CCCCN)C(=O)N[C@@H](Cc1c[nH]c2ccccc12)C(=O)N[C@@H](CC(C)C)C(N)=O` [Peptide T2] (Ac-S[Nle]FFDRFLQWKWL-NH2)?
A: IC50 (GRK5 [1]): 5.2 ± 2 µM; inhibition at 100 µM (GRK5 [1]): 98%

Q: `CCCC[C@H](NC(=O)[C@H](CO)NC(C)=O)C(=O)N[C@@H](Cc1ccccc1)C(=O)N[C@@H](Cc1ccccc1)C(=O)N[C@@H](CC(=O)O)C(=O)N[C@@H](CCCNC(=N)N)C(=O)N[C@@H](Cc1ccccc1)C(=O)N[C@@H](CC(C)C)C(=O)N[C@@H](CCC(N)=O)C(=O)N[C@@H](Cc1c[nH]c2ccccc12)C(=O)N[C@@H](CCCCN)C(=O)N[C@@H](Cc1c[nH]c2ccccc12)C(N)=O` [Peptide T3] (Ac-S[Nle]FFDRFLQWKW-NH2) was tested. Which IC50 (GRK5 [1]) did it give?
A: The IC50 was 6.1 ± 4.4 µM.

Q: And the inhibition at 100 µM (GRK5 [1])?
A: Its inhibition at 100 µM is 97%.

Q: For α9 (164–178) peptide of GRK5, which GRK5 phosphorylation of light-activated rhodopsin: IC50 of inhibition [2] is on record?
A: The GRK5 phosphorylation of light-activated rhodopsin: IC50 of inhibition was 15.9 µM.

Q: With MELENIVANTVLLKAR-NH2 [N-Ter] as the molecule, how does the IC50 (GRK5 [1]) read?
A: The IC50 was 5 to 10 µM.

Q: And the “Inhibition of GRK5 phosphorylation of rhodopsin” value (GRK5 [1])?
A: Its value is “reasonably potent inhibitor”.

Q: What about the “Inhibition of GRK2 phosphorylation of rhodopsin” value (GRK2 [3]) of the same molecule?
A: Its value is “less potent inhibitor”.

Q: What about the “Inhibition of GRK6 phosphorylation of rhodopsin” value (GRK6) of the same molecule?
A: The value was “less potent inhibitor”.

Q: What about the IC50 (GRK7) of the same molecule?
A: The IC50 was 5 to 10 µM.

Q: What about the “Inhibition of GRK7 phosphorylation of rhodopsin” value (GRK7) of the same molecule?
A: Its value is “reasonably potent inhibitor”.

Q: What about the “Effect on GRK2 phosphorylation of tubulin, basal activity” value (GRK2 [4]) of the same molecule?
A: The value was “no significant effect”.

Q: And the “Effect on GRK5 phosphorylation of tubulin, basal activity” value (GRK5 [5])?
A: Its value is “no significant effect”.

Q: Which “% Inhibition (100 μM) of GRK5 phosphorylation of rhodopsin” value (GRK5 [1]; 100 μM peptide, 0.5 μM light-activated rhodopsin, 100 μM ATP, 5 min) does the source give for “Ac-S[Nle]AFDRFLQWKWLER-NH2 [Peptide F166A]” here?
A: Its value is 42%.

Q: Which IC50 (GRK5 [1]) does the source give for `CCCC[C@H](NC(=O)[C@H](CO)NC(C)=O)C(=O)N[C@@H](Cc1ccccc1)C(=O)N[C@@H](Cc1ccccc1)C(=O)N[C@@H](CC(=O)O)C(=O)N[C@@H](CCCNC(=N)N)C(=O)N[C@@H](Cc1ccccc1)C(=O)N[C@@H](CC(C)C)C(=O)N[C@@H](C)C(=O)N[C@@H](Cc1c[nH]c2ccccc12)C(=O)N[C@@H](CCCCN)C(=O)N[C@@H](Cc1c[nH]c2ccccc12)C(=O)N[C@@H](CC(C)C)C(=O)N[C@@H](CCC(=O)O)C(=O)N[C@@H](CCCNC(=N)N)C(N)=O` [Peptide Q172A] (Ac-S[Nle]FFDRFLAWKWLER-NH2) here?
A: Its IC50 is 15.1 ± 7.3 µM.

Q: What about the inhibition at 100 µM (GRK5 [1]) of the same molecule?
A: Its inhibition at 100 µM is 95%.

Q: Which results are given for “Ac-ILENLKDCGLF-NH2 [TCT, reference compound]”?
A: IC50 (GRK5 [1]): ~10 µM; Inhibition of GRK5 phosphorylation of rhodopsin (GRK5 [1]): showed inhibition; Inhibition of GRK2 phosphorylation of rhodopsin (GRK2 [3]): relatively inactive; Inhibition of GRK6 phosphorylation of rhodopsin (GRK6): showed inhibition; Inhibition of GRK7 phosphorylation of rhodopsin (GRK7): showed inhibition; Effect on GRK2 phosphorylation of tubulin, basal activity (GRK2 [4]): no significant effect; Effect on GRK5 phosphorylation of tubulin, basal activity (GRK5 [5]): no significant effect

B1: Gα transducin C-tail peptide TCT (340–350) K341L (peptide)
peptide: Ac-ILENLKDCGLF-NH2
Q: How did the GRK5 phosphorylation of light-activated rhodopsin: IC50 of inhibition [6] turn out when B1 was run?
A: Its GRK5 phosphorylation of light-activated rhodopsin: IC50 of inhibition is 10 µM.

B2: α3 (61–71) peptide of GRK5 (peptide)
peptide: Ac-PIGRLLFRQFC-NH2
Q: B2 was tested. Which GRK5 phosphorylation of tubulin: IC50 of inhibition [7] did it give?
A: Its GRK5 phosphorylation of tubulin: IC50 of inhibition is 30 µM.
